Assay outcomes from PubChem BioAssay.
The full list was thinned out, with hits kept by preference.
BasE inh: BasE siderophore enzyme inhibitors, primary screen, biochemical, Acinetobacter baumannii ATCC 17978, fluorescence polarization | purified BasE, fluorescence polarization binding displacement | inhibition, % (test concentration not listed) | 84,000 compounds, 0.1% hits | AID 485350, 2010; in the data active means inhibition above about 25%, passing the limit was not always enough;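 further: 0% = negative plate control signal and 100% = positive plate control signal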
LANA-nucl inh: inhibitors of KSHV LANA-nucleosome binding, primary screen, biochemical, fluorescence polarization, FITC-LANA1-23, chicken nucleosomes; FITC-LANA1-23 / chicken nucleosome fluorescence polarization; active compounds read low; z-score (test concentration not listed); 51,000 compounds, 0.3% hits;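 active means both repeat wells score below -2 in polarization z-score versus plate sample wells, excluding overly bright wells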
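Assay system: FITC-LANA peptide and chicken nucleosomes; input: 240 nM purified chicken nucleosomes (480 nM peptide binding sites), final; also added: 50 nM FITC-LANA1-23 probe; medium: TEN-BT buffer, pH 7.5; doses: pin-transferred compound, 100 nL; times: 10–45 min, room temperature; technique: fluorescence polarization; replication: duplicates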
* hit, by the source's call; · = no result shown.

SMILES | BasE inh | LANA-nucl inh
N#Cc1c(/N=C/c2ccc(O)cc2O)sc2c1C1CCN2CC1 | 17 | -3.9*
CC(=O)Oc1ccc(Cl)c2cccnc12 | 30* | 0.18
C1=C(c2cccnc2)Nc2ncnn2C1c1cccs1 (configuration not stated) | 21 | -8.8*
CC(C)c1ccc(O)cc1 | 10 | ·
COC(=O)N1CC2CC(C1)c1cccc(=O)n1C2 (configuration not stated) | -2 | 1.8
N#Cc1sc2nc3c(cc2c1N)CCC3 | 0 | 0.26
O=C1NC(=O)C(=Cc2cn(CCOc3ccc4c(c3)OCO4)c3ccccc23)C(=O)N1 | 1 | ·
c1cc(C2CCNCC2)ccn1 | 0 | 1.4
N#CC(C#N)=Cc1ccc(O)c(Cl)c1 | 5 | -0.85
